Values after ≈ are worked out from the molar mass of the structure shown.
Legend:
Klebsiella pneumoniae = experiment: Antimicrobial activity against Klebsiella pneumoniae ATCC 10031 after 24 hrs by broth microdilution assay; type: functional; conditions: ATCC 10031, 24 h
How it was run: (§1)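 Broth dilution MIC. Stock is 10 mg compound in 1 mL DMSO, serially diluted in Mueller–Hinton broth for bacteria or Sabouraud liquid medium for yeasts and mould. Tubes are inoculated at 10⁵ cfu/mL and incubated at 37 °C for 24 h. Controls are medium alone and medium with DMSO at matching dilutions. MIC is the lowest concentration giving complete growth inhibition.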

Enterococcus faecalis = experiment: Antimicrobial activity against Streptococcus faecalis ATCC 14506 after 24 hrs by broth microdilution assay; type: functional; conditions: ATCC 14506, 24 h; how it was run: as §1
A549 = experiment: Cytotoxicity against human A549 cells at 250 uM; type: cell-based; conditions: a549, 250 µM
How it was run: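 A549 lung adenocarcinoma cells are grown with fetal bovine serum. Compounds are taken from 10 mM DMSO stocks stored at −20 °C and diluted in culture medium, with treatments at 50–250 µM. Viability is read by MTT assay against untreated cells and a DMSO vehicle control.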

Bacillus subtilis = experiment: Antimicrobial activity against Bacillus subtilis ATCC 60511 after 24 hrs by broth microdilution assay; type: functional; conditions: ATCC 60511, 24 h; how it was run: as §1
Saccharomyces cerevisiae = experiment: Antimicrobial activity against Saccharomyces cerevisiae ATCC 9763 after 24 hrs by broth microdilution assay; type: functional; conditions: ATCC 9763, 24 h; how it was run: as §1
Pseudomonas aeruginosa = experiment: Antimicrobial activity against Pseudomonas aeruginosa ATCC 10145 after 24 hrs by broth microdilution assay; type: functional; conditions: ATCC 10145, 24 h; how it was run: as §1
Escherichia coli = experiment: Antimicrobial activity against Escherichia coli ATCC 10536 after 24 hrs by broth microdilution assay; type: functional; conditions: ATCC 10536, 24 h; how it was run: as §1
Aspergillus niger = experiment: Antimicrobial activity against Aspergillus niger ATCC 6275 after 24 hrs by broth microdilution assay; type: functional; conditions: ATCC 6275, 24 h; how it was run: as §1
Staphylococcus aureus = experiment: Antimicrobial activity against Staphylococcus aureus ATCC 11632 after 24 hrs by broth microdilution assay; type: functional; conditions: ATCC 11632, 24 h; how it was run: as §1
[1] = test system: Mycobacterium tuberculosis; experiment: Antimycobacterial activity against Mycobacterium tuberculosis H37Rv after 21 days by broth dilution assay; type: functional; conditions: 504 h
How it was run: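 Middlebrook 7H9 broth with 10% albumin-dextrose-catalase and 0.2% glycerol; frozen culture thawed, diluted to 10⁵ cfu/mL and used as inoculum. Compounds taken up in DMSO and diluted twice in broth, 1.3% DMSO final. Incubated at 37 °C. Growth judged by eye against drug-free and inoculum-free controls and isoniazid. MIC is the lowest concentration inhibiting ≥99% of the starting population.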

Candida tropicalis = experiment: Antimicrobial activity against Candida tropicalis ATCC 1369 after 24 hrs by broth microdilution assay; type: functional; conditions: ATCC 1369, 24 h; how it was run: as §1

SMILES | MIC (Klebsiella pneumoniae) [µg/mL] | MIC (Enterococcus faecalis) [µg/mL] | Activity (A549) | MIC (Bacillus subtilis) [µg/mL] | MIC (Saccharomyces cerevisiae) [µg/mL] | MIC (Pseudomonas aeruginosa) [µg/mL] | MIC (Escherichia coli) [µg/mL] | MIC (Aspergillus niger) [µg/mL] | MIC (Staphylococcus aureus) [µg/mL] | MIC [1] [µg/mL] | MIC (Candida tropicalis) [µg/mL]
Cc1ccc(/C=N/n2c(S)nnc2-c2nc(C(C)C)cs2)cc1 | 125 (≈ 364 µM) | 125 (≈ 364 µM) | 50% | 31.2 (≈ 91 µM) | 31.2 (≈ 91 µM) | 31.2 (≈ 91 µM) | 125 (≈ 364 µM) | 16 (≈ 46.6 µM) | 31.2 (≈ 91 µM) | 32.5 (≈ 94.6 µM) | 31.2 (≈ 91 µM)
CC(C)c1csc(-c2nnc(S)n2/N=C/c2ccccc2Cl)n1 | 8 (≈ 22 µM) | 8 (≈ 22 µM) | 50% | 4 (≈ 11 µM) | 31.2 (≈ 85.9 µM) | 16 (≈ 44 µM) | 62.5 (≈ 172 µM) | 16 (≈ 44 µM) | 31.2 (≈ 85.9 µM) | 4 (≈ 11 µM) | 31.2 (≈ 85.9 µM)
CC(=O)N1N=C(c2nc(C(C)C)cs2)OC1(C)c1ccc(Cl)cc1 (centres undefined) | 8 (≈ 22 µM) | 62.5 (≈ 172 µM) | Toxic | 31.2 (≈ 85.9 µM) | 62.5 (≈ 172 µM) | 8 (≈ 22 µM) | 8 (≈ 22 µM) | 62.5 (≈ 172 µM) | 16 (≈ 44 µM) | 16 (≈ 44 µM) | 31.2 (≈ 85.9 µM)
CC(C)c1csc(-c2nnc(-c3ccc([N+](=O)[O-])cc3)o2)n1 | 62.5 (≈ 198 µM) | 31.2 (≈ 98.8 µM) | 50% | 31.2 (≈ 98.8 µM) | 16 (≈ 50.6 µM) | 31.2 (≈ 98.8 µM) | 125 (≈ 395 µM) | 31.2 (≈ 98.8 µM) | 16 (≈ 50.6 µM) | 62.5 (≈ 198 µM) | 16 (≈ 50.6 µM)
CC(C)c1csc(-c2nnc(S)n2/N=C/c2ccc[nH]2)n1 | 31.2 (≈ 98.1 µM) | 31.2 (≈ 98.1 µM) | – | 62.5 (≈ 196 µM) | 31.2 (≈ 98.1 µM) | 62.5 (≈ 196 µM) | 62.5 (≈ 196 µM) | 16 (≈ 50.2 µM) | 31.2 (≈ 98.1 µM) | 31.2 (≈ 98.1 µM) | 62.5 (≈ 196 µM)
CC(C)c1csc(-c2nnc3sc(-c4ccc(O)cc4)nn23)n1 | 125 (≈ 364 µM) | 125 (≈ 364 µM) | – | 125 (≈ 364 µM) | 250 (≈ 728 µM) | 125 (≈ 364 µM) | 125 (≈ 364 µM) | 125 (≈ 364 µM) | 250 (≈ 728 µM) | 62.5 (≈ 182 µM) | 125 (≈ 364 µM)
